Laboratory results published in ChEMBL document CHEMBL1135415, “Rational design and evaluation of new lead compound structures for selective betaARK1 inhibitors” (J Med Chem, 2002).
Calls of active or inactive are those of the source. No cut-off for these calls is given here.

Experiments:
[1] = molecular target: T1, Beta-adrenergic receptor kinase 1 (Homo sapiens) (UniProt P25098); experiment: Inhibition of Beta-adrenergic receptor kinase 1 at 1 mM
T1 sequence (whole entry): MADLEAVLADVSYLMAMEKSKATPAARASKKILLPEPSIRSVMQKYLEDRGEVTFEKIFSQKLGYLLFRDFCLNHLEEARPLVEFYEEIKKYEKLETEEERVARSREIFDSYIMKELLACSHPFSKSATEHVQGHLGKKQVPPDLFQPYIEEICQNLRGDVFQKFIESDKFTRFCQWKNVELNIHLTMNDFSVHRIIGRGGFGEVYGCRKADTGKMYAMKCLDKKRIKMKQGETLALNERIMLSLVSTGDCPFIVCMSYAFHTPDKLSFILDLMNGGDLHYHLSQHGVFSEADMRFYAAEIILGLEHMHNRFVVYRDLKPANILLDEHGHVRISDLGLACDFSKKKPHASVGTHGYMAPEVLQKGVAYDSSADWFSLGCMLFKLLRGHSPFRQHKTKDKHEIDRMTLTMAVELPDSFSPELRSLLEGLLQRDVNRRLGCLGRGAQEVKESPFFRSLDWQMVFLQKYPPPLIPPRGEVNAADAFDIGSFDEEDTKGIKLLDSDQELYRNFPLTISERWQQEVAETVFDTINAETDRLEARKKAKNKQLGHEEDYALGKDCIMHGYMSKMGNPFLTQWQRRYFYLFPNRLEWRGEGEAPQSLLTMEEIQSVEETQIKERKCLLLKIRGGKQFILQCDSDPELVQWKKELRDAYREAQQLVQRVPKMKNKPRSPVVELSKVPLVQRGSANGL
How it was run: (§1)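 Radiometric assay of βARK1 phosphorylating the intracellular C-terminal domain of human β2-adrenergic receptor (6.7 μM) with 10 mM [γ-32P]ATP (18.5 kBq). Stopped on ice water, then gel electrophoresis and imaging-plate readout of radioactivity. Inhibition % taken against control and background.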

[2] = molecular target: T1, Beta-adrenergic receptor kinase 1 (Homo sapiens); experiment: Inhibition of Beta-adrenergic receptor kinase 1 at 1 mM (Inactive); how it was run: as §1
[3] = molecular target: T2, Beta-adrenergic receptor kinase 1 (Homo sapiens, UniProt P25098); experiment: Inhibition of Beta-adrenergic receptor kinase 1; how it was run: as §1
T2 sequence (P25098 whole entry): T1 sequence (whole entry)

[4] = molecular target: cAMP-dependent protein kinase (PKA) (Homo sapiens) (UniProt P22694+P17612+P22612); experiment: Inhibition of Protein kinase A (PKA) at 1 mM; assay type: functional
How it was run: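 Colorimetric kit assay of PKA (final 87 units/μL) with dye-linked kemptide substrate (LRRASLG). Incubated 30 min at 30 °C. Phosphorylated substrate captured on affinity membrane, eluted, read at OD 570 nm. PKI5-24 was the positive control.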

Row | SMILES | inhibition [1] | inhibition [2] | further results
1 | O=C(NCc1ccco1)c1ccc([N+](=O)[O-])o1 | 37.7% |  | 
2 | Nc1nc(O)c2ncn([C@H]3O[C@@H]4COP(=O)(O)O[C@H]4[C@H]3O)c2n1 | 24.2% |  | 
3 | O=[N+]([O-])c1ccccc1/N=C/c1ccc2c(c1)OCO2 |  | inactive | 
4 | CC(=O)CC(=O)Nc1cc(C(C)(C)C)sc1C(N)=O | 37.3% |  | 
5 | CC(C)COC(=O)CSc1nc2c(c(=O)[nH]c(=O)n2C)n1C | 0% |  | 
6 | CCOC(=O)c1cnc2c(C(F)(F)F)cccc2c1O | 20.1% |  | 
7 | O=C1C(O)=C(O)O[C@@H]1C1COC2(CCCCC2)O1 (stereo not given in full) | 0% |  | 
8 | Oc1nnc(Cc2ccc(-c3ccccc3Cl)o2)c2ccccc12 | 67.3% |  | 
9 | NC(=O)c1ncn([C@@H]2O[C@@H](CO)[C@H](O)[C@@H]2O)n1 | 0% |  | 
10 | Cc1ccc(Cl)cc1NCN1C(=O)CNC1=S | 26.5% |  | 
11 | CC(C)Sc1nc2sccn2c1/C=N/OCc1c(Cl)cccc1Cl |  | inactive | 
12 | O=C(Nc1ccc(F)c([N+](=O)[O-])c1)Nc1cccc2c(O)cccc12 |  | inactive | 
13 | CCCCCCCCCCCCCCCCN(C)c1ccc(S(C)(=O)=O)cc1N |  | inactive | 
14 | Clc1ccc(-c2csc(Nc3ccccc3)n2)cc1 |  | inactive | 
15 | O=C1C(O)=C(O)O[C@H]1C1COC2(CCCCC2)O1 (stereo not given in full) | 20.4% |  | 
16 | C/C(CCS(=O)(=O)c1ccccc1)=N\OC/C=C/Cl |  | inactive | 
17 | COC(=O)c1sccc1Oc1ccc(C(F)(F)F)cc1NC=C(C#N)C#N | 28.8% |  | 
18 | Cc1csc(-c2nc(-c3ccc(Cl)cc3)no2)c1Cl |  | inactive | 
19 | CCC(=O)n1nc2c(c1C(C)(C)C)C(=O)c1ccccc1-2 | 52.7% |  | IC50 [3]: 563 µM; inhibition [4]: -2.2%
20 | COc1ccc(/C=N/c2ccc(O)cc2)cc1 |  | inactive | 
21 | COC(=O)c1ccc(/C=C/c2ccc([N+](=O)[O-])o2)o1 | 88.4% |  | IC50 [3]: 126 µM; inhibition [4]: 1.8%
